ChEMBL document CHEMBL2346629, “Discovery and characterization of novel allosteric FAK inhibitors” (Eur J Med Chem, 2013)

Legend:
[1] = target: Homeodomain-interacting protein kinase 4 (Homo sapiens) (UniProt Q8NE63); assay: Inhibition of HIPK4 (unknown origin) using [gamma-33P]ATP assessed as residual activity at 3 uM
Method in brief: (§1)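 Radiometric kinase profiling service covering 288 kinases (261 wild-type, 27 mutant). Inhibition was read as incorporation from [γ-³³P]ATP.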

[2] = target: Ribosomal protein S6 kinase alpha-2 (Homo sapiens) (UniProt Q15349); assay: Inhibition of RSK3 (unknown origin) using [gamma-33P]ATP assessed as residual activity at 3 uM
[3] = target: Casein kinase I isoform delta (Homo sapiens) (UniProt P48730); assay: Inhibition of CK1d (unknown origin) using [gamma-33P]ATP assessed as residual activity at 3 uM
Method in brief: (§2)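 Radiometric profiling across 288 kinases (261 wild-type, 27 mutant), run as an outsourced service. Inhibition read out as [gamma-33P]ATP incorporation into substrate.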

[4] = tested on: Proto-oncogene tyrosine-protein kinase Src (Homo sapiens), P12931 [T341M]; assay: Inhibition of c-Src T341M mutant (unknown origin) using [gamma-33P]ATP assessed as residual activity at 3 uM
[5] = target: 3-phosphoinositide-dependent protein kinase 1 (Homo sapiens) (UniProt O15530); assay: Inhibition of PDK1 (unknown origin) using [gamma-33P]ATP assessed as residual activity at 3 uM
[6] = target: Serine/threonine-protein kinase PLK1 (Homo sapiens) (UniProt P53350); assay: Inhibition of PLK1 (unknown origin) using [gamma-33P]ATP assessed as residual activity at 3 uM
[7] = target: Cyclin-dependent kinase 5/CDK5 activator 1 (Homo sapiens) (UniProt Q00535+Q15078); assay: Inhibition of CDK5/p25 (unknown origin) using [gamma-33P]ATP assessed as residual activity at 3 uM; assay type: protein-complex assay; method in brief: as §2
[8] = target: Serine/threonine-protein kinase Chk1 (Homo sapiens) (UniProt O14757); assay: Inhibition of CHK1 (unknown origin) using [gamma-33P]ATP assessed as residual activity at 3 uM; method in brief: as §2
[9] = target: Mitogen-activated protein kinase kinase kinase kinase 4 (Homo sapiens, UniProt O95819); assay: Inhibition of HGK (unknown origin) using [gamma-33P]ATP assessed as residual activity at 3 uM
[10] = tested on: Fibroblast growth factor receptor 1 (Homo sapiens), P11362 [V561M]; assay: Inhibition of FGFR1 V561M mutant (unknown origin) using [gamma-33P]ATP assessed as residual activity at 3 uM
Method in brief: (§3)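 Reaction Biology HotSpot radiometric profiling panel of 288 kinases (261 wild-type, 27 mutant). Kinase activity was read out by incorporation of [γ-33P]ATP.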

[11] = target: Serine/threonine-protein kinase PAK 4 (Homo sapiens) (UniProt O96013); assay: Inhibition of PAK4 (unknown origin) using [gamma-33P]ATP assessed as residual activity at 3 uM
[12] = target: Mitogen-activated protein kinase kinase kinase kinase 2 (Homo sapiens) (UniProt Q12851); assay: Inhibition of GCK (unknown origin) using [gamma-33P]ATP assessed as residual activity at 3 uM
[13] = target: LIM domain kinase 1 (Homo sapiens) (UniProt P53667); assay: Inhibition of LIMK1 (unknown origin) using [gamma-33P]ATP assessed as residual activity at 3 uM; method in brief: as §1
[14] = target: Serine/threonine-protein kinase Nek4 (Homo sapiens) (UniProt P51957); assay: Inhibition of NEK4 (unknown origin) using [gamma-33P]ATP assessed as residual activity at 3 uM
[15] = target: Casein kinase I isoform epsilon (Homo sapiens) (UniProt P49674); assay: Inhibition of CK1epsilon (unknown origin) using [gamma-33P]ATP assessed as residual activity at 3 uM; method in brief: as §3
[16] = target: Serine/threonine-protein kinase D3 (Homo sapiens) (UniProt O94806); assay: Inhibition of PRKD3 (unknown origin) using [gamma-33P]ATP assessed as residual activity at 3 uM
[17] = target: Maternal embryonic leucine zipper kinase (Homo sapiens) (UniProt Q14680); assay: Inhibition of MELK (unknown origin) using [gamma-33P]ATP assessed as residual activity at 3 uM
Method in brief: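 Contract radiometric panel screen of 288 kinases (261 wild-type, 27 mutant). Inhibition was read by [gamma-33P]ATP radioactivity incorporation.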

[18] = target: Mitogen-activated protein kinase 11 (Homo sapiens) (UniProt Q15759); assay: Inhibition of P38b (unknown origin) using [gamma-33P]ATP assessed as residual activity at 3 uM
[19] = target: Homeodomain-interacting protein kinase 2 (Homo sapiens) (UniProt Q9H2X6); assay: Inhibition of HIPK2 (unknown origin) using [gamma-33P]ATP assessed as residual activity at 3 uM; method in brief: as §1
[20] = target: Vascular endothelial growth factor receptor 1 (Homo sapiens) (UniProt P17948); assay: Inhibition of FLT1 (unknown origin) using [gamma-33P]ATP assessed as residual activity at 3 uM; method in brief: as §3
[21] = tested on: Platelet-derived growth factor receptor alpha (Homo sapiens), P16234 [D842V]; assay: Inhibition of PDGFRa D842V mutant (unknown origin) using [gamma-33P]ATP assessed as residual activity at 3 uM
[22] = target: Serine/threonine-protein kinase WNK3 (Homo sapiens) (UniProt Q9BYP7); assay: Inhibition of WNK3 (unknown origin) using [gamma-33P]ATP assessed as residual activity at 3 uM
[23] = target: Serine/threonine-protein kinase WNK2 (Homo sapiens) (UniProt Q9Y3S1); assay: Inhibition of WNK2 (unknown origin) using [gamma-33P]ATP assessed as residual activity at 3 uM
[24] = target: Insulin receptor (Homo sapiens) (UniProt P06213); assay: Inhibition of IR (unknown origin) using [gamma-33P]ATP assessed as residual activity at 3 uM; method in brief: as §1
[25] = target: Serine/threonine-protein kinase Nek3 (Homo sapiens) (UniProt P51956); assay: Inhibition of NEK3 (unknown origin) using [gamma-33P]ATP assessed as residual activity at 3 uM
[26] = target: Calcium/calmodulin-dependent protein kinase type II subunit alpha (Homo sapiens) (UniProt Q9UQM7); assay: Inhibition of CAMK2a (unknown origin) using [gamma-33P]ATP assessed as residual activity at 3 uM; method in brief: as §2
[27] = target: Wee1-like protein kinase (Homo sapiens) (UniProt P30291); assay: Inhibition of WEE1 (unknown origin) using [gamma-33P]ATP assessed as residual activity at 3 uM
[28] = tested on: Epidermal growth factor receptor (Homo sapiens), P00533 [L858R]; assay: Inhibition of EGFR L858R mutant (unknown origin) using [gamma-33P]ATP assessed as residual activity at 3 uM; assay type: protein assay; method in brief: as §3
[29] = target: Dual specificity protein kinase CLK3 (Homo sapiens) (UniProt P49761); assay: Inhibition of CLK3 (unknown origin) using [gamma-33P]ATP assessed as residual activity at 3 uM; method in brief: as §3
[30] = target: Mitogen-activated protein kinase 3 (Homo sapiens) (UniProt P27361); assay: Inhibition of ERK1 (unknown origin) using [gamma-33P]ATP assessed as residual activity at 3 uM; method in brief: as §3
[31] = target: Homeodomain-interacting protein kinase 1 (Homo sapiens) (UniProt Q86Z02); assay: Inhibition of HIPK1 (unknown origin) using [gamma-33P]ATP assessed as residual activity at 3 uM; method in brief: as §1

Chain of Mitogen-activated protein kinase 3 (Homo sapiens) (P27361 whole entry): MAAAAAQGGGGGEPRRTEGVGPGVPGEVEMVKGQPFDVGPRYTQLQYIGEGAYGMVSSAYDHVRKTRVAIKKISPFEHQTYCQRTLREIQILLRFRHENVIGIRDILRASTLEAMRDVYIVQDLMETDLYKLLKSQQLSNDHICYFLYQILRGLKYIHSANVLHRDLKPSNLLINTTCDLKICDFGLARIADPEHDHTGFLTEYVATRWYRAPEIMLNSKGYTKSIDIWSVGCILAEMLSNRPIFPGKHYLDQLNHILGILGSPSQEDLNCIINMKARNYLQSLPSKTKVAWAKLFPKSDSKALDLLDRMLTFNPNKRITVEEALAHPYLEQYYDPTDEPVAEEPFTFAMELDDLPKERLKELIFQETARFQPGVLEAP
Chain of Casein kinase I isoform epsilon (Homo sapiens) (P49674 whole entry, looked up, canonical isoform): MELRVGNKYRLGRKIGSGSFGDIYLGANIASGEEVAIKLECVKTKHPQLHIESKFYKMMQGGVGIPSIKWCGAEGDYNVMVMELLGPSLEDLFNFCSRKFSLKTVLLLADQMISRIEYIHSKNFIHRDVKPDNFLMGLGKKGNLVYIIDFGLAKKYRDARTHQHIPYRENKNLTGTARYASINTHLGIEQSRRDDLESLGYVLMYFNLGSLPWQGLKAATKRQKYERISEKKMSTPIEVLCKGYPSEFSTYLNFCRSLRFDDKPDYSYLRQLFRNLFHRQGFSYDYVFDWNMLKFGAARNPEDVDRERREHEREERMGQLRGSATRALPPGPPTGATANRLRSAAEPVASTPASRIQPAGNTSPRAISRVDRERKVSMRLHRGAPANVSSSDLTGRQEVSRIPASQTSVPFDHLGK
Chain of Casein kinase I isoform delta (Homo sapiens) (P48730 whole entry, looked up, canonical isoform): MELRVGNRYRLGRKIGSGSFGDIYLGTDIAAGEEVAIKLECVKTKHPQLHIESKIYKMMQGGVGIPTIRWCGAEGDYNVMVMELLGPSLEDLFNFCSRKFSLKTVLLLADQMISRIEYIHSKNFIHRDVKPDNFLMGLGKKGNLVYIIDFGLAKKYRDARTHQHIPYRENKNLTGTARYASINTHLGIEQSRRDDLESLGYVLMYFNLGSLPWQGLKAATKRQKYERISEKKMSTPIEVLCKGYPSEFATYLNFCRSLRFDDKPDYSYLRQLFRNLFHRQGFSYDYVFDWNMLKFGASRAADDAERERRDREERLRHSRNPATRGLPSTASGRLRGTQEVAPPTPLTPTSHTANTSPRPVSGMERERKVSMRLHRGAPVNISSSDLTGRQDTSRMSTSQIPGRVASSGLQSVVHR
Chain of Mitogen-activated protein kinase kinase kinase kinase 2 (Homo sapiens) (Q12851 whole entry, the tested form may be a part): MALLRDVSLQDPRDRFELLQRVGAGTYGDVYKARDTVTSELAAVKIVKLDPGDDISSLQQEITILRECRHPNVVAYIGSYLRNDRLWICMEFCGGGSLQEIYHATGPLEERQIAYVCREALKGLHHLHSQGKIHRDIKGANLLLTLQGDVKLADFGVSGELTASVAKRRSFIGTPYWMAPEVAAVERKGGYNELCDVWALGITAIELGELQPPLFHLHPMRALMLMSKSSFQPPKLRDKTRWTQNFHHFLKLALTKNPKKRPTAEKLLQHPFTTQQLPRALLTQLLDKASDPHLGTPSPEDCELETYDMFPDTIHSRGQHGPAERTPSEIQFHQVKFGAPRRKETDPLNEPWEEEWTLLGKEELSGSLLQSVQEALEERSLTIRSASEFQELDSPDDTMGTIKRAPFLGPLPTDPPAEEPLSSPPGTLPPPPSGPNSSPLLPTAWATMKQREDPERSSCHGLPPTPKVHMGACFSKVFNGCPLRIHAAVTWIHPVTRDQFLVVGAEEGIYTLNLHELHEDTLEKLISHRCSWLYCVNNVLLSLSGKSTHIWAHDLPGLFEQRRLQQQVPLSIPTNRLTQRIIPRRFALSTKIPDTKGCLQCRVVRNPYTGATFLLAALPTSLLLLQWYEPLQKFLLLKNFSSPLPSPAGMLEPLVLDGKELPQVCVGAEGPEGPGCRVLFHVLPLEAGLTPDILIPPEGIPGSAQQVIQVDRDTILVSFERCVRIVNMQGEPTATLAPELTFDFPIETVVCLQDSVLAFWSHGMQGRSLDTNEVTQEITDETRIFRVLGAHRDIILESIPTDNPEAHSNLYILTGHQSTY
Chain of Homeodomain-interacting protein kinase 2 (Homo sapiens) (Q9H2X6 whole entry, looked up): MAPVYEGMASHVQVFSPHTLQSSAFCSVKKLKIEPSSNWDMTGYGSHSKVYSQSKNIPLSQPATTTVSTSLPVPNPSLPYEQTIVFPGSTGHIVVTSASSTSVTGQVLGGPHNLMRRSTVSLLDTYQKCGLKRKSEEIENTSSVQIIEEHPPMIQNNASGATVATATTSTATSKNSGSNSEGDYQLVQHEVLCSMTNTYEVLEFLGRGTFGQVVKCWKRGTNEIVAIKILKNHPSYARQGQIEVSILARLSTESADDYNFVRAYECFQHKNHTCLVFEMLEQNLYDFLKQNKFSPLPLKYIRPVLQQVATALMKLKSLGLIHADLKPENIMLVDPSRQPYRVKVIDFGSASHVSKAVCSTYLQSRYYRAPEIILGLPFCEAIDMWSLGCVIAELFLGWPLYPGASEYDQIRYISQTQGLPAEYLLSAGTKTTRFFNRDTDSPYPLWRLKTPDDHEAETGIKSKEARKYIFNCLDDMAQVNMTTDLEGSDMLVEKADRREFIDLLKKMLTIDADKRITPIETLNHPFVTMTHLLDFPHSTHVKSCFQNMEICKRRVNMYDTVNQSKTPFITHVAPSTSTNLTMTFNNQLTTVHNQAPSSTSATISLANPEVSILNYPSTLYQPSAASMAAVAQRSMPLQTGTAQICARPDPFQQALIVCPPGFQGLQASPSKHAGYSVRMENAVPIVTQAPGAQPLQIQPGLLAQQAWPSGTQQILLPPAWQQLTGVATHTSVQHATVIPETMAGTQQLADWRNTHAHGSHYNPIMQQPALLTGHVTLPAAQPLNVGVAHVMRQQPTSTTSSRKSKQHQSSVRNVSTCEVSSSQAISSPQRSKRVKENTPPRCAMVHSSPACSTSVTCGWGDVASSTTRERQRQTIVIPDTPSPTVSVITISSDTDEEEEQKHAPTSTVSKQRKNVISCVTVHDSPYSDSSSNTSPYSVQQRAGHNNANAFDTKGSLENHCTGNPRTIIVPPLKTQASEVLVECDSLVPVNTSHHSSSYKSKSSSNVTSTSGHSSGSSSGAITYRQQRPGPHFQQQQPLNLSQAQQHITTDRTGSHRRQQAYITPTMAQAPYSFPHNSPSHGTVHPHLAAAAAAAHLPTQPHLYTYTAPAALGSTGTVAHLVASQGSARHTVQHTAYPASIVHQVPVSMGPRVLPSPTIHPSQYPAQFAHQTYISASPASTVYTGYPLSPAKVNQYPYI
Chain of Calcium/calmodulin-dependent protein kinase type II subunit alpha (Homo sapiens) (Q9UQM7 whole entry): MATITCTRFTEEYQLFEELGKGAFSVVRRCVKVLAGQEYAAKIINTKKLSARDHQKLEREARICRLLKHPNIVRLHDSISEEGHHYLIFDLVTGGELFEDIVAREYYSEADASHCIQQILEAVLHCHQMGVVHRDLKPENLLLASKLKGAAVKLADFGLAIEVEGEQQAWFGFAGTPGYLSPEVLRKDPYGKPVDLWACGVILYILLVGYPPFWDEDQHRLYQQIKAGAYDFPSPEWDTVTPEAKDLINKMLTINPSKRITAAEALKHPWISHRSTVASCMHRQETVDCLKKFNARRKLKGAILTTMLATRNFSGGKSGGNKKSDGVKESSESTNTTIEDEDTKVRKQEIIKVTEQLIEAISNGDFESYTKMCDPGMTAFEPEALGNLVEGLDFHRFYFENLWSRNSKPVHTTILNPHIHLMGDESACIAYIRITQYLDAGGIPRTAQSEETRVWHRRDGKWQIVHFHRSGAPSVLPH
Chain of Homeodomain-interacting protein kinase 4 (Homo sapiens) (Q8NE63 whole entry): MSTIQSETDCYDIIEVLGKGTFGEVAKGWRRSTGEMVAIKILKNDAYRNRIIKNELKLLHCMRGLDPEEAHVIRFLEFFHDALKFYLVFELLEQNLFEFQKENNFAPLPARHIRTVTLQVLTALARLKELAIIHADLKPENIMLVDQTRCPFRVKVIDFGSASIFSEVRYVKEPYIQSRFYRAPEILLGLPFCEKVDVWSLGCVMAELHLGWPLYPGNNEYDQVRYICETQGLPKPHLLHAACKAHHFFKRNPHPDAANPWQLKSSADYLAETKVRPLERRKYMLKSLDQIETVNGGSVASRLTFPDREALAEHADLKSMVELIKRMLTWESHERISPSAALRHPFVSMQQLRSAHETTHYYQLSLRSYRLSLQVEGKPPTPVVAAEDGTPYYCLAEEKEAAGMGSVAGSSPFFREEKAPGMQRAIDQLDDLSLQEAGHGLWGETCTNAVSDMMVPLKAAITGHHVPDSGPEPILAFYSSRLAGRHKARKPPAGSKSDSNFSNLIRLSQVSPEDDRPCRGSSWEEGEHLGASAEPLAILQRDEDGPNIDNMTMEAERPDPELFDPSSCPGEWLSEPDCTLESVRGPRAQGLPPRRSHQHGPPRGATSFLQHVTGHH
Chain of Serine/threonine-protein kinase Chk1 (Homo sapiens) (O14757 whole entry): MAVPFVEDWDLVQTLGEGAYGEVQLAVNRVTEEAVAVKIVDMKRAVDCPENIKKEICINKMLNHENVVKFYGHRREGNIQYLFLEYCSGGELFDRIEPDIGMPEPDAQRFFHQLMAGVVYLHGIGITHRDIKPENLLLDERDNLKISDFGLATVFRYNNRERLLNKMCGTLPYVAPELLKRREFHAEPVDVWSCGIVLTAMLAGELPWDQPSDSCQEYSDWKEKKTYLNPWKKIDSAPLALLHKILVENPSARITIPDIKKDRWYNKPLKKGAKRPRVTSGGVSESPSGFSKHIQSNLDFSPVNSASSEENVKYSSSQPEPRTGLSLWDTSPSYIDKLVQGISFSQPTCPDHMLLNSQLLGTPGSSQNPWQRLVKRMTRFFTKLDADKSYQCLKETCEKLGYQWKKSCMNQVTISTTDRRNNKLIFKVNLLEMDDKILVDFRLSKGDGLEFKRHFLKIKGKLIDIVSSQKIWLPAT

Activity [1]: 91%
Activity [2]: 97%
Activity [3]: 94%
Activity [4]: 77%
Activity [5]: 95%
Activity [6]: 96%
Activity [7]: 90%
Activity [8]: 81%
Activity [9]: 25%
Activity [10]: 98%
Activity [11]: 97%
Activity [12]: 40%
Activity [13]: 86%
Activity [14]: 90%
Activity [15]: 96%
Activity [16]: 91%
Activity [17]: 76%
Activity [18]: 103%
Activity [19]: 101%
Activity [20]: 89%
Activity [21]: 26%
Activity [22]: 106%
Activity [23]: 97%
Activity [24]: 94%
Activity [25]: 100%
Activity [26]: 96%
Activity [27]: 91%
Activity [28]: 95%
Activity [29]: 95%
Activity [30]: 91%
Activity [31]: 104%
SMILES: CCc1ccc(-c2ccc3c(c2)-c2[nH]ncc2S(=O)(=O)N3C)cc1
